mIAP act – increases mouse intestinal alkaline phosphatase activity; muIAP, CDP-Star luminescence, 30 min; active compounds read high; 1 = vehicle-only enzyme signal, 0 = enzyme-free wells; activation factor at 10 µM; actives 0.24% (n = 330,000); AID 2805;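 active means activation factor of at least 2 at 20 µM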
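Assay system: mouse IAP enzyme; reagent: chemiluminescent substrate CDP-Star; dosing: test compounds delivered from DMSO solution; schedule: 30 min at room temperature; measured by: luminescence from enzymatic CDP-Star hydrolysis; controls: DMSO-only wells and no-enzyme negative control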
hIAP activ – human IAP activation. purified human IAP, CDP-Star luminescence, 30 min; active compounds read high; 1 = vehicle-only enzyme, 0 = enzyme-free background. P09923. actives 0.16% (n = 330,000). activation factor at 10 µM;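 active means activation factor of the enzyme at least 2-fold when tested at 20 µM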
Target sequence (P09923 whole entry, looked up): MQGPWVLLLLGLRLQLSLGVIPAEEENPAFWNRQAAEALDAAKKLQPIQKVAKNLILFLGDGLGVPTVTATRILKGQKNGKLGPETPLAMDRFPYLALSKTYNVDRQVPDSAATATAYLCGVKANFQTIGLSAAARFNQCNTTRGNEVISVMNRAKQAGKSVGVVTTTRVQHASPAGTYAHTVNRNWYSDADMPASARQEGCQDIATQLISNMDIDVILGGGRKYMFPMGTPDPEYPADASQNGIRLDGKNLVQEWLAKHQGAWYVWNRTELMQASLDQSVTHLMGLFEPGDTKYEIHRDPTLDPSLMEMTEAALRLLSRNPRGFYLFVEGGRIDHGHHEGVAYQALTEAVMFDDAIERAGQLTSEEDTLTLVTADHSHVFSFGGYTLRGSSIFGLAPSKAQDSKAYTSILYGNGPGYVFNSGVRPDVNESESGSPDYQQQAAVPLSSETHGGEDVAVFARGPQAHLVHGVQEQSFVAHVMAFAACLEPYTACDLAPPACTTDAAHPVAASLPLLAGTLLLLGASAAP
bIAP activator – increases bovine intestinal alkaline phosphatase activity | purified bovine IAP, CDP-star luminescence, 30 min; active compounds read high; fold of DMSO-control signal, blank-subtracted | activation factor at 20 µM | actives 0.17% (n = 200,000) | AID 1016;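 active means activation factor of 2 or more at 20 µM, a signal rise over negative controls twice the positive control's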
hIAP block – human IAP inhibition; inhibition, % at 10 µM; AID 2544; P09923; actives 0.12% (n = 330,000); purified IAP, CDP-Star luminescence, 30 min;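 active means inhibition reaching a set limit with compound at 10 µM in the primary screen, cut at about 35% in these data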
mIAP block – blocks mouse intestinal alkaline phosphatase | purified mouse IAP, CDP-Star luminescence, 30 min | inhibition, % at 10 µM | actives 0.2% (n = 330,000) | AID 2806;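 active means inhibition of at least 40% at 10 µM in the primary screen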
bIAP inhibitor – blocks bovine intestinal alkaline phosphatase activity; purified bovine IAP, CDP-star luminescence, 30 min; inhibition, % at 20 µM; 190,000 tested, under 10 active; AID 1019;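 active means over 50% inhibition of intestinal alkaline phosphatase at 20 µM in the single-dose screen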
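System: purified bovine intestinal alkaline phosphatase (IAP) enzyme; Input: IAP diluted 1/65,000,000 in the well; Measured by: CDP-star luminescence signal; Compound dosing: 20 µM single dose; Incubation: 30 min reaction at room temperature.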
mIAP inh conf – mouse IAP inhibition confirmation | shares compounds with mIAP block | purified mouse IAP, CDP-Star luminescence, 30 min | actives 4.7% (n = 11,000) | inhibition, % at 10 µM | AID 434971;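 active means inhibition of at least 40% at 10 µM in either of the two replicates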
A number is an active result; – = inactive; · = not tested or not shown. Shown are actives, neighbours in structure and some others; about 0.77% of the full set was active somewhere.

SMILES | mIAP act | hIAP activ | bIAP activator | hIAP block | mIAP block | bIAP inhibitor | mIAP inh conf
CC(C)c1ccc(N(C(=O)c2csnn2)C(C(=O)NC2CCCC2)c2cccnc2)cc1 (centres undefined) | – | – | · | – | – | · | ·
COc1ccc(CC(=O)Nc2nnc(C(C)(C)C)s2)cc1OC | – | – | – | – | – | – | ·
CCN(CC)C(=O)COc1ccc(S(=O)(=O)N2CCCC2)cc1 | – | – | · | – | – | · | ·
CC(=O)Oc1cc(O)c2c(=O)c(OC(C)=O)c(-c3ccc(OC(C)=O)c(OC(C)=O)c3)oc2c1 | – | – | · | – | 43 | · | 45
O=C1/C(=C\c2ccco2)SC(=S)N1c1ccc(O)cc1 | – | – | – | – | 78 | – | 77
O=c1cc(-c2ccc(O)cc2)oc2c(O)c(O)c(O)c(O)c12 | – | – | · | – | 66.2 | · | 66.7
Cc1c(Cl)c([N+](=O)[O-])nn1CC(=O)N1CCN(Cc2ccccc2)CC1 | – | – | – | – | – | – | ·
CC(C)CC(C(=O)Nc1oc(-c2ccco2)c(-c2ccco2)c1C#N)N1C(=O)c2ccccc2C1=O (centres undefined) | – | – | – | – | 45 | – | 48
CN(CC(=O)Nc1ccccc1Br)C(=O)CN1CCN(Cc2ccc(Cl)cc2)CC1 | – | – | · | – | – | · | ·
O=C(NC1CCCCC1)Oc1cc2oc(=O)sc2cc1Br | – | – | · | – | 60 | · | 81
NC1=NC(=O)/C(=C\c2ccc(-c3ccc(Cl)cc3)o2)S1 | – | – | · | – | – | · | ·
CN(C)c1ccc(NC(=O)CSc2nnc(-c3ccco3)c(-c3ccco3)n2)cc1 | – | – | · | – | 49 | · | 60
Cc1ccc(NC(=O)CCNS(=O)(=O)c2ccc3[nH]c(=O)oc3c2)cc1F | – | – | · | – | 42 | · | 51
Cc1cccn2c(=O)c3cc(C(=O)NCC4CCCO4)c(=N)n(C4CCCC4)c3nc12 (centres undefined) | – | – | · | – | – | · | ·
C#CCOCCOCCOCCNc1nc(N2CCN(C(=O)CCCCCCCCCCNC(=O)Cn3cc(C[C@@H](C)O)nn3)CC2)nc(N2CCN(C(=O)CCCCCCCCCCNC(=O)[C@H](CCCN=C(N)N)n3cc(C[C@@H](C)CC)nn3)CC2)n1 | 4.9 | – | · | – | – | · | –
O=C(CSc1nc2ccc(Nc3nc(N4CCOCC4)nc(N4CCOCC4)n3)cc2s1)Nc1ccccc1F | – | – | · | – | – | · | ·
Cc1ccc(CN2CCC(CNC(=O)Nc3ccccc3F)CC2)cc1 | – | – | · | – | – | · | ·
Nc1c(C(=O)N/N=C/c2cccnc2)oc2nc(-c3ccco3)cc(-c3ccco3)c12 | – | – | · | – | 49 | · | 41
COc1ccccc1NC(=O)Nc1ccc(CC#N)cc1 | – | – | · | – | – | · | ·
CCCc1c(NC(=O)Nc2ccc(F)cc2)cnn1-c1ccc(Cl)cc1 | 3.8 | – | · | – | – | · | –
O=C(O)c1ccccc1C(=O)NCCCn1ccnc1 | – | – | · | – | – | · | ·
N/C(=N\OC(=O)c1ccc([N+](=O)[O-])cc1)c1cccnc1 | – | – | – | – | – | – | ·
C=CCN=c1scc(-c2ccco2)n1/N=C/c1ccc(O)c(O)c1O | – | – | · | – | 58.6 | · | 67.7
Cc1ccc(S(=O)(=O)N(C)C)cc1NC(=O)CCCNC(=O)c1ccc(Cl)cc1 | – | – | · | – | – | · | ·
Fc1ccc(N2N=C(c3cccs3)CC2c2ccccc2)cc1 (centres undefined) | – | – | – | – | – | – | ·
SMILES | mIAP act | hIAP activ | bIAP activator | hIAP block | mIAP block | bIAP inhibitor | mIAP inh conf
Cc1ccccc1-c1n[nH]c(=S)n1/N=C/C=C/c1ccco1 | – | – | · | – | 44 | · | 50
COc1ccccc1N(CC(=O)Nc1ccc(Cc2ccncc2)cc1)S(=O)(=O)c1ccccc1 | – | – | · | – | – | · | ·
COc1ccc(CCNC(=O)c2cc(-c3cc(Cl)cc(Cl)c3)oc2C)cc1 | 4 | – | – | – | – | – | –
O=C(Nc1cccc(-c2cccc(Cl)c2)c1)C1CCN(Cc2ccc(CO)o2)CC1 | 4 | – | · | – | – | · | –
O=c1cc(-c2ccc(O)cc2)oc2cc(O)c(C3OC(CO)C(O)C(O)C3O)c(O)c12 (centres undefined) | – | – | – | – | 50 | – | 47
N#CC1=C(N)SC(N)=C(C#N)C1c1ccoc1 | – | – | – | – | 76.6 | – | 76.3
Cc1csc(N)n1 | – | – | – | – | – | – | ·
Cc1nnc(SCC(=O)Nc2c(Cl)cccc2Cl)n(N)c1=O | – | – | · | – | – | · | ·
COC(=O)[C@H](CC(C)C)N1Cc2cc(OC)cc(OC)c2-c2ccccc2S1(=O)=O | – | · | · | · | – | · | ·
O=C(Nc1ccc(CN2CCCCC2)cc1)Nc1ccccc1Cl | – | – | – | – | – | – | ·
Cc1cccc(C)c1NC(=O)CNC(=O)CCNC(=O)c1ccco1 | – | – | · | – | – | · | ·
COc1cc(/C=N/N2C(=O)CSC2=S)ccc1O | – | – | – | – | 52.5 | – | 65.0
CCC(C(=O)NC1CCCC1)N(C(=O)Cn1nnc(-c2ccc(C)o2)n1)c1cccc(OC)c1 (centres undefined) | – | – | · | – | – | · | ·
COC1=C/C(=C/c2c(N)n3c(nc2=O)sc2cc(S(C)(=O)=O)ccc23)C=CC1=O | – | – | · | – | – | · | ·
C#CCOCCOCCOCCNc1nc(N2CCN(C(=O)CCCCCCCCCCNC(=O)Cn3cc(CCCCCN)nn3)CC2)nc(N2CCN(C(=O)CCCCCCCCCCNC(=O)Cn3cc(C[C@@H](C)O)nn3)CC2)n1 | 2.1 | – | · | – | – | · | –
Cc1cc(C)n(-c2nc(NCCN(C)C)c3c4c(sc3n2)COC(C)(C)C4)n1 | – | – | · | – | – | · | ·
O=C(Nc1ccc(F)cc1)C1CCN(S(=O)(=O)c2ccc3[nH]c(=O)oc3c2)CC1 | – | – | · | – | – | · | ·
O=C(C1CCCN1S(=O)(=O)c1ccc(Cl)cc1)N1CCN(c2ccccc2)CC1 (centres undefined) | – | – | · | – | – | · | ·
Cc1ccc(S(=O)(=O)NC(=O)NC(C)c2ccc(F)cc2)cc1 (centres undefined) | – | – | · | – | – | · | ·
C[C@H](CO)N1C[C@H](C)[C@@H](CN(C)S(=O)(=O)c2ccccc2)Oc2ccc(NC(=O)NC3CCCCC3)cc2C1=O | 4.02 | – | · | – | – | · | –
COc1cccc(NC(=O)Nc2ccc3c(c2)CCC3)c1 | 4.36 | – | · | – | – | · | –
S=C(NCc1ccc(Cl)cc1Cl)NC1CCCCC1 | 5.41 | – | – | – | – | – | –
COc1ccc(NC(=O)NC[C@@H]2CC[C@@H](Cc3ccc(-c4ccccc4)cc3)O2)cc1 | 2.65 | · | · | · | – | · | –
CC1CC(=O)c2c(cc3c(-c4c(O)cc(O)c5c(O)c6c(cc45)OC(C)CC6=O)c(O)cc(O)c3c2O)O1 (centres undefined) | – | – | – | – | 42 | – | 68
O=C(N/N=C/c1ccc([N+](=O)[O-])o1)c1sc2ccccc2c1Cl | – | – | · | – | 42 | · | 54
COc1ccc2oc(C(=O)Nc3ccc(N4CCOCC4)cc3)c(C)c2c1 | – | – | · | – | – | · | ·
Cc1ccc2[nH]c(=O)c(C(c3nnnn3C3CCCC3)N3CCCc4ccccc43)cc2c1 (centres undefined) | – | – | – | – | 56.7 | – | 59.9
Fc1cccc2sc(Nc3nnc(-c4ccccc4)o3)nc12 | – | – | – | – | – | – | 37
COc1ccc(C(C)NC(=S)NC2CCCC2)cc1OC (centres undefined) | – | – | – | – | – | – | ·
